Screening data deposited in PubChem BioAssay by several laboratories.
The list is not random: actives were taken first. Their share in the collection is about 1%.
KLK5 inh = inhibitors of human kallikrein 5; Q9Y337; recombinant hK5, fluorogenic AMC substrate cleavage; inhibition, % at 5 µM; 210,000 tested, 0.59% active; AID 873;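 active means inhibition of 40% or more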
Target sequence (Q9Y337 67-293 limits assumed): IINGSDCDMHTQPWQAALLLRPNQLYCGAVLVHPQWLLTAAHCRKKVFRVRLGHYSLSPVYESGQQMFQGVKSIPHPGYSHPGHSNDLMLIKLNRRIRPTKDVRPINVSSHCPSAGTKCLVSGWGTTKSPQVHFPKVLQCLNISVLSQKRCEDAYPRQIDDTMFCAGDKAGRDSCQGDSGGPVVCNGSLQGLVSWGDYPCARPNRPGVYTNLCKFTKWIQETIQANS
FXIa inh 1536 = inhibitors of human coagulation factor XIa | P03951 | purified FXIa, Boc-Glu-Ala-Arg-AMC fluorogenic substrate | inhibition, % at 5 µM | 220,000 tested, 0.14% active;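 active means inhibition of at least 40%; inactive means inhibition below 40%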;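 further: fluorescence of freed AMC excited at 355 nm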
Thrombin inh = thrombin (human) inhibition; 220,000 tested, 0.26% active; inhibition, % at 5 µM; P00734; alpha-thrombin, Boc-VPR-AMC fluorogenic substrate cleavage;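 active means inhibition at or above 40%; inactive means inhibition below 40%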
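Test system: human alpha-thrombin; medium: pH 7.5 Tris-saline with Tween 20; times: reaction at room temperature; signal: AMC fluorescence at 355 nm excitation and 460 nm emission; also added: Boc-VPR-AMC substrate, 15 µM final; dosing: one concentration per compound, 5 µM, with 0.2% DMSO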
FXIIa inh = blocks human coagulation factor XIIa protease activity; AID 800; 220,000 tested, 0.3% active; inhibition, % at 5 µM; purified FXIIa, Boc-QGR-AMC fluorogenic substrate, 2 h; in the data active means inhibition above about 40%
HSV replic up = HSV replication enhancement; HSV replication augmentation in cells, fold increase; maximum fold increase; 220,000 tested, 0.005% active; AID 1956; in the data active means maximum fold increase above about 1.5; inconclusive means no clear call, values can overlap the other calls; tested in PC3 cells
Furin inhibitor = blocks human furin protease activity. P09958. purified furin, fluorogenic substrate cleavage. inhibition, % at 20 µM or 30 µM. 220,000 tested, 0.061% active. AID 463115; in the data active means inhibition above about 25%
A number is an active result; i = inactive; ? = inconclusive; nt = no result given.

SMILES | KLK5 inh | FXIa inh 1536 | Thrombin inh | FXIIa inh | HSV replic up | Furin inhibitor
O=C(Nc1ccc(Cl)cc1C(=O)c1ccccc1Cl)c1ccco1 | i | i | i | i | i | i
CC(=O)N1CN2CN(C(C)=O)CC(C(=O)c3ccc([N+](=O)[O-])cc3)(C2)C1 | i | i | i | i | i | i
CN(C)C(=O)Oc1ccc(-c2cn3cc(Cl)ccc3n2)cc1 | 44 | i | i | i | i | i
COc1ccc(OCC(=O)N2CCN(Cc3ccc4c(c3)OCO4)CC2)cc1 | nt | i | i | i | i | i
CN(C)C(=O)Oc1cccc(-c2cn3cc(Cl)ccc3n2)c1 | i | i | i | i | i | i
Cc1ncc(CN2CCCC(C(=O)c3ccc(C(C)(C)C)cc3)C2)s1 (configuration not stated) | i | i | i | 63 | i | i
Cc1ccccc1-n1c(O)c(C=Nc2ccc3c(c2)OCO3)c(=O)[nH]c1=O | i | i | i | i | ? | 27
CCOP(=O)(OCC)C(NC(=O)c1ccccc1Cl)=C(Cl)Cl | i | i | i | i | i | i
O=C(N/N=C/c1c(O)n(CCc2ccccc2)c(=O)[nH]c1=O)c1ccncc1 | i | i | 50 | i | i | i
CCOc1ccc(-n2c(O)c(N=Nc3c(C)n(C)n(-c4ccccc4)c3=O)c(=O)[nH]c2=O)cc1 | i | i | i | i | i | 25
CCCn1cc(CN2CCCC(C(=O)c3cccc(OC)c3)C2)c(C)n1 (configuration not stated) | i | i | i | 75 | i | i
CC(=O)NC(Cc1ccc(N(CCCl)CCCl)cc1)C(=O)NC(CC(C)C)C(=O)O (configuration not stated) | i | i | i | i | i | i
O=C(N/N=C/c1c(O)n(-c2cccc3ccccc23)c(=O)[nH]c1=O)c1ccncc1 | i | i | i | i | i | i
N#CCCn1cc(C(=O)Nc2ccccc2Cl)c(-c2ccc([N+](=O)[O-])cc2)n1 | i | i | i | i | i | i
O=C(N/N=C/c1c(O)n(CCc2ccc(F)cc2)c(=O)[nH]c1=O)c1ccncc1 | i | i | i | i | i | i
COC(=O)C(O)(c1c(C)[nH]n(-c2ccccc2)c1=O)C(F)(F)F (configuration not stated) | 99 | i | i | i | i | i
COC(=O)c1ccc(C(C(=O)NC2CCCCC2)N(CCN2CCOCC2)C(=O)Cc2cccs2)cc1 (configuration not stated) | i | i | i | 100 | i | i
Cn1cccc1/C=C1\C(=O)NC(=O)N(Cc2ccccc2Cl)C1=O | i | 48 | i | i | i | i
CCOC(=O)c1ccc(N=C(c2ccccc2)c2c(O)n(C)c(=O)n(C)c2=O)cc1 | 43 | i | i | i | i | i
Nc1ccccc1C(=O)OCC(=O)Nc1ccc(Br)cc1F | i | i | i | i | i | i
CCOc1ccc2oc(C(=O)NN3C(C)CCCC3C)c(C)c2c1 (configuration not stated) | i | i | i | i | i | i
O=C(c1cccn2c(=O)c3cc(Br)ccc3nc12)N1CCC2(CC1)OCCO2 | i | 55 | i | i | i | i
C#CCN1C(=O)S/C(=C\c2ccc(N3CCOCC3)cc2C)C1=O | i | i | i | i | i | i
COc1ccc(C(=O)C2CCCN(Cc3cnc(C)s3)C2)cc1OC (configuration not stated) | nt | i | i | i | i | i
Nc1ccncc1Cl | 41 | i | i | i | i | i
SMILES | KLK5 inh | FXIa inh 1536 | Thrombin inh | FXIIa inh | HSV replic up | Furin inhibitor
O=C1OC(c2ccc(Cl)cc2)=N/C1=C\N1CC2CC(C1)c1cccc(=O)n1C2 (configuration not stated) | i | i | i | i | i | i
COC(=O)C(O)(c1c[nH]c2ccccc12)C(F)(F)F (configuration not stated) | i | i | i | i | i | i
CC(=O)N1CN2CN(C(C)=O)CC(C(=O)c3ccccc3)(C2)C1 | 48 | i | i | i | i | i
COc1ccc(OCC(=O)N2CCN(Cc3ccc(SC)cc3)CC2)cc1 | i | i | 49 | i | i | i
O=C(NCc1ccccn1)c1ccccc1Cl | 61 | i | i | i | i | i
CC[C@H]1CN(C)CCc2c([nH]c3ccccc23)C(=O)C[C@@H]1/C(=C\OC)C(=O)OC | nt | nt | nt | nt | i | nt
O=C(c1cccnc1)C1CCCN(Cc2nc(-c3cnccn3)no2)C1 (configuration not stated) | i | i | i | 41 | i | i
